# The list is not random: actives were taken first. Their share in the collection is about 9.4%.
# CSC inhib: blocks cancer stem cells | hit rate 1.1% among 300,000 | cancer stem cell-like cells viability, luminescence | inhibition, % at 7.5 µM; in the data active = inhibition above about 75%; inconclusive = no clear call, values can overlap the other calls; tested in HMLE shEcad cells
# SKKanGAS inh: blocks kanamycin growth of S. pyogenes SKKanGAS strain; BacTiter-Glo, 6 h; inhibition, % at 7.5 µM; hit rate 1.3% among 300,000; AID 1662;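 active = mean replicate score, as percent of positive control median, at least 50; inconclusive = mean below 50 but one replicate at or above 50; inactive = mean and every replicate below 50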;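 note: strain carries kanamycin resistance gene driven by streptokinase promoter and grows in 40 µg/ml kanamycin; loss of luminescence reflects streptokinase promoter inhibition or plain growth inhibition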
# Mdm2 MdmX PPI: human Mdm2/MdmX binding inhibition; AID 485346; O15151+Q00987; inhibition, % at 8 µM; hit rate 3% among 330,000; SaOS-2 split-luciferase Mdm2/MdmX complementation, luminescence;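 active = inhibition of at least 50% at 8 µM in the primary screen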
# Target sequence (O15151 whole entry, looked up): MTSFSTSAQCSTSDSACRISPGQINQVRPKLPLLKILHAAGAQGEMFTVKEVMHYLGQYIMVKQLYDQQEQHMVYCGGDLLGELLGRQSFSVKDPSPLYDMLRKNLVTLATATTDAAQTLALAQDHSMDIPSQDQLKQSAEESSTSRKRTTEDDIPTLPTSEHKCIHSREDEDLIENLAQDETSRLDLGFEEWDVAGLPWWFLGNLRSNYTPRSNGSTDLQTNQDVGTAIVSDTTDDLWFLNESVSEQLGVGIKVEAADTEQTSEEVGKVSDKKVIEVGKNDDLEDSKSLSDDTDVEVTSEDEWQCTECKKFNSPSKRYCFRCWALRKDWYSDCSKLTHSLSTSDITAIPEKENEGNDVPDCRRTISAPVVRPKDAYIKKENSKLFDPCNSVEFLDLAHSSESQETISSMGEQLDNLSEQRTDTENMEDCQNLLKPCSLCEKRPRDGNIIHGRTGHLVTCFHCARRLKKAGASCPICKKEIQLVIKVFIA
# Target sequence (Q00987 whole entry, looked up): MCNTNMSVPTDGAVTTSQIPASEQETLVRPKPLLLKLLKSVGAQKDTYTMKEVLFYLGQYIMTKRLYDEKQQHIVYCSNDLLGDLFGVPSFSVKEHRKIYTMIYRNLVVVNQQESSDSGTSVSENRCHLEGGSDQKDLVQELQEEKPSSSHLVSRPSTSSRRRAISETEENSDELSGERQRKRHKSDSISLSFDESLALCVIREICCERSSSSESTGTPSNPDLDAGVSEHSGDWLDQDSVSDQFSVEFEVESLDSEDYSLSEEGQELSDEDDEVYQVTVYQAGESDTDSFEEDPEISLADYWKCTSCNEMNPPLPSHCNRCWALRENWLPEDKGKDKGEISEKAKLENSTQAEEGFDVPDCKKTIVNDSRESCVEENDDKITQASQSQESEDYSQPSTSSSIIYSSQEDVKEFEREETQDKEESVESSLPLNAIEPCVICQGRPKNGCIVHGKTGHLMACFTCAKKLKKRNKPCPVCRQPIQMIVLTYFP
# T cruzi repl: T. cruzi replication inhibition; T. cruzi beta-gal in NIH3T3, luminescence, 90 h; inhibition, % (no concentration beside the values); hit rate 1.4% among 300,000;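 active = mean inhibition across valid replicates above about 55%, limit read from the data; inconclusive = mean below that limit but half or more replicates reach it; inactive = mean below it, under half of replicates reach it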;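 note: signal also drops with host cell toxicity which is not excluded here; higher percent means less beta-gal luminescence so fewer parasites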
#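 System – NIH/3T3 host cells with β-galactosidase reporter T. cruzi · Doses – single 50 nL compound addition per well in DMSO · Reagent – 5000 T. cruzi trypomastigotes/well · Medium – Low-serum DMEM with 2% FBS · Timing – ≥90 h infection period, 3 h prior cell attachment · Evaluation – parasite load inhibition, % · Technique – GalScreen luminescence, 60 min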
# Lmaj promast: reduces viability of Leishmania major promastigotes; resazurin fluorescence viability; inhibition, % at 10 µM; hit rate 9% among 200,000; in the data active = inhibition above about 50%;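 note: promastigotes grown with compound for 44 hours at 28 °C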
# Beta apoptosis: beta cell apoptosis inhibition | INS-1E cytokine-induced death, ATP luminescence, 48 h; percent of positive-control rescue, neutral wells zero | protection from apoptosis, % (concentration not given with the values) | hit rate 0.8% among 300,000 | AID 435005;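 active = Every replicate reaches about 75%, or at least half do and their mean reaches it too, limit read from the data; inconclusive = At least half of replicates reach the limit but their mean does not; inactive = Under half of replicates reach the limit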;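 note: higher means more ATP so stronger rescue from cytokine killing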
# Numbers stand for hits; n = inactive; u = inconclusive; x = no result given.
SMILES,CSC inhib,SKKanGAS inh,Mdm2 MdmX PPI,T cruzi repl,Lmaj promast,Beta apoptosis
O=c1c2cn(Cc3ccc(F)cc3)c3ccc(F)cc3c-2nn1Cc1ccc(F)cc1,x,n,n,n,x,x
Cc1cc(OCc2cc(C(=O)N3CCC(Oc4cccnc4)CC3)no2)cc(C)c1Cl,77,n,n,n,x,x
CC(C)(C)c1ccc(OCCCN2CCCC2)cc1,n,n,n,n,x,n
COc1ccc(C(=O)Nc2ccc(OCC(F)(F)C(F)F)c(C(F)(F)F)c2)cc1OC,92,n,n,n,n,n
COC(=O)Cn1ncc(N2CC(C)OC(C)C2)c(Cl)c1=O (stereo unspecified),n,n,n,n,x,n
O=C(/C=C/c1ccc(Br)cc1)c1ccco1,n,n,n,n,89.0,n
Cc1noc(C)c1COC(=O)c1cc(C)n(-c2ccccc2)c1C,n,n,n,n,78.7,n
COc1ccc(Nc2nc(OC)nc(N3CCN(c4ccc(OC)cc4)CC3)n2)cc1,x,n,x,n,n,x
N/C(=N\OC(=O)c1ccccc1Br)c1ccc([N+](=O)[O-])cc1,n,n,n,n,x,n
Nc1c(C(=O)Nc2ccc(S(=O)(=O)N3CCCC3)cc2)sc2nc3cc4c(cc3cc12)CCC4,n,n,x,n,n,100.0
CN(C(=O)c1ccncc1)C1CCCCC1,n,n,n,n,x,n
COc1ccc(Nc2cc(NCCCO)c([N+](=O)[O-])c3nonc23)cc1,n,n,n,n,x,n
O=C(COc1ccc(Br)cc1CNC1CCCCC1)NCCc1ccccc1,n,n,n,n,93,n
COc1ccc(N(Cc2ccccc2)S(=O)(=O)c2cccc(C(=O)Nc3ncccc3C)c2)cc1,x,x,n,x,x,n
COc1ccc(C(=O)NCC(=O)N/N=C/c2ccc(C)o2)cc1OC,n,n,n,n,x,n
CCOC(=O)c1ccc(NC(=O)C2CCCN(S(=O)(=O)c3ccc(F)cc3)C2)cc1 (stereo unspecified),x,n,n,n,59.1,x
CNC(=S)N1N=C(c2ccc(Br)cc2)CC1c1ccc(Br)cc1 (stereo unspecified),n,n,n,78,100,x
O=C(Nc1nc2ccccc2[nH]1)C12CC3CC(CC(C3)C1)C2,n,n,n,n,90.5,n
COc1ccc(C2CC(c3cccs3)=NN2C(=O)CSc2nc3ccccc3s2)cc1 (stereo unspecified),n,n,n,n,n,n
CC(=O)NC(C)c1ccc(C(=O)CSc2nnc(C3CC3)n2C2CC2)cc1 (stereo unspecified),n,x,n,x,x,n
C[C@]12C=CC(=O)C=C1CC[C@@H]1[C@@H]2C(=O)C[C@@]2(C)[C@H]1CC[C@]2(O)C(=O)COC(=O)CCC(=O)O,n,n,n,n,x,n
C=C(C)CNC(=S)N=Nc1c(O)[nH]c2ccc([N+](=O)[O-])cc12,n,n,n,n,78,n
CCC(CC)C(=O)Nc1cccc(C(=O)Nc2ccc(S(=O)(=O)Nc3ccc(C)cc3)cc2)c1,n,n,n,n,67.2,n
O=S(=O)(NC1c2cccc3cccc(c23)C1N1CCNCC1)c1ccccc1 (stereo unspecified),n,n,n,n,n,n
Cc1ccc(NC(=O)c2sc3nc(CCl)[nH]c(=O)c3c2C)c(C)c1,x,x,x,x,89,x
SMILES,CSC inhib,SKKanGAS inh,Mdm2 MdmX PPI,T cruzi repl,Lmaj promast,Beta apoptosis
O=[N+]([O-])c1cnc2ccccc2c1,n,n,n,n,n,n
CC(C)c1cc(C(=O)Nc2ccc3c(c2)OCO3)no1,n,n,n,n,n,n
Cc1cc(OCC(=O)N(C(C)C)C(C)C)ccc1Cl,n,n,n,n,n,n
COCCN(C(=O)CN1CCN(S(=O)(=O)c2ccc(F)cc2)CC1)c1c(N)n(Cc2ccccc2)c(=O)[nH]c1=O,n,n,n,n,n,n
Cc1ccccc1Nc1nc(-c2sc(NC(=O)c3cccc(Cl)c3)nc2C)cs1,n,n,n,n,n,n
COc1ccc(C(=O)Nc2ccc(SC(F)F)cc2)cc1,x,n,n,n,n,n
COc1cc(S(=O)(=O)Nc2ccc(C)cc2)ccc1N=Cc1c(C)c(C#N)c(=O)n(C)c1O,n,n,n,n,n,n
O=C(CN1CCN(C/C=C/c2ccccc2)CC1)Nc1cc([N+](=O)[O-])ccc1Cl,n,n,n,n,56,n
Clc1nc(-c2ccccc2)c2ccccc2n1,n,n,n,n,x,n
O=C(CSc1nc2ccccc2s1)N/N=C/c1cc([N+](=O)[O-])ccc1O,n,91,n,n,x,n
COc1cc(/C=C(\C#N)C(=O)Nc2cccc3ncccc23)ccc1O,n,n,n,n,100,n
O=C1/C(=C\c2cccs2)SC(=S)N1C1CCS(=O)(=O)C1 (stereo unspecified),n,n,n,n,77,n
O=C(NC1CCCCC1)N1CCC(c2nc(-c3ccc(S(=O)(=O)N4CCCC4)cc3)no2)CC1,n,n,n,n,75,n
CCCC(=O)Nc1nnc(SCC)s1,n,n,n,n,69.8,n
CCCC(=O)NC(=S)Nc1cccc(Cl)c1N1CCCCC1,x,101,n,n,n,n
COC(=O)c1cc(OC)c(OC)cc1NC(=S)N1CCCCC1,x,x,n,n,89.0,n
COCCNC(=O)/C(C#N)=C1\N=C(N)c2ccccc21,n,n,n,n,59,n
O=C(NCC1CCCN1S(=O)(=O)c1cccs1)c1cccc([N+](=O)[O-])c1 (stereo unspecified),n,n,n,n,x,n
CC(=O)c1ccc(OCC(O)CN2CCC(C)CC2)cc1 (stereo unspecified),n,n,n,n,87.5,n
CC/C(=C/c1ccccc1)c1cccc2[nH]c3c(OC)cccc3c12,131.0,99.0,x,n,x,n
NC(=O)c1ccc[n+](CC(=O)OCCC23CC4CC(CC(C4)C2)C3)c1,n,n,n,n,n,n
O=c1[nH]c(-c2ccccn2)nc2sc(-c3ccccc3)cc12,x,95.8,x,54.8,100.5,x
C/C(=N\Nc1nc(-c2ccccc2)cs1)c1cccs1,n,n,n,n,79,n

# From PubChem BioAssay
